Screening results as filed in PubChem BioAssay.
bCat KO growth = beta-catenin-lacking colon tumor cell growth suppression; HCT116 beta-catenin knockout viability, CellTiter-Glo, 60 h; active compounds read low; viability, % at 10 µM; hit rate 1.5% among 140,000; AID 818;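 active = viability at or under a set limit, the compound median less 4 SD, cut at about 6% in these data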;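 note: 0% = Hyamine 1622 control at 20 µM and 100% = untreated cell control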
PTK2B oligo ant = Pyk2 (human) oligomerization antagonism; z-score (the deposit names both 25 µM and 10 µM); Q293 cells, Pyk2 FERM NanoBiT luminescence; active compounds read low; hit rate 0.83% among 99,000; AID 1347419; Q14289;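 active = Z-score of -3 or lower, scaled per plate to the spread of control and sample wells; inactive = z-score above -3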;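 note: negative z-score means lost luminescence so less FERM oligomerization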
HUVEC inhibit = human endothelial cell proliferation inhibition; HUVEC proliferation, CellTiter-Glo luminescence, 72 h; active compounds read low; viability, % at 10 µM (by protocol); hit rate 1.1% among 86,000; AID 648;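 active = viability at or below 30%; inactive = viability above 30%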;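 note: 100% = median luminescence of DMSO-only cell control wells on each plate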
Fibroblast inh = blocks proliferation of human lung fibroblasts; LL 47 human lung fibroblast viability, ATP luminescence; active compounds read low; viability, % at 10 µM; hit rate 1.1% among 85,000; AID 719;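 active = viability at or below 50% in the single dose screen; inactive = viability above 50%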;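 note: compound exposure lasted 72 h before the ATP readout; 100% = median luminescence of untreated cell-only wells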
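test system = LL 47 human lung fibroblasts | amount = 1,150 fibroblasts seeded per well | medium = 15% FBS in IMEM | times = overnight cell rest, 72 h compound treatment at 37 °C | measured by = CellTiter-Glo luminescence measuring cellular ATP | read-out = viability percentage against median untreated-cell control | benchmarks = cell-only wells, no compound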
H69AR inhibit = growth inhibitors of human H69AR lung tumor cells | viability, % at 10 µM | hit rate 6% among 85,000 | H69AR lung tumor viability, ATP luminescence, 72 h; active compounds read low;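 active = viability at or below 40%; inactive = viability above 40%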;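 note: multidrug resistant small cell line overexpressing MRP-1 efflux transporter; 100% = mean luminescence of untreated control wells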
HCT116 PTEN-null = suppresses growth of cells with PTEN deletion. hit rate 1.2% among 140,000. viability, % at 10 µM. HCT116 PTEN-null viability, CellTiter-Glo, 60 h; active compounds read low;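 active = viability at or below a set limit, 4 SD under the median of all tested compounds, cut at about 3.7% in these data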;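 note: PTEN knockout HCT116 line with beta catenin targeted HCT116 as companion control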
Starred values were filed as active, the others as inactive; . = no result shown. The entries come from a sample that favours hits as a whole.

SMILES	bCat KO growth	PTK2B oligo ant	HUVEC inhibit	Fibroblast inh	H69AR inhibit	HCT116 PTEN-null
COc1cc(/C=C/[N+](=O)[O-])ccc1O	4.0*	.	.	.	.	3.3*
CCOC(=O)c1c(-n2c(C)cc(C=C3C(=O)NC(=S)NC3=O)c2C)sc2c1CCCC2	3.8*	-1	.	.	.	5
COc1cc(/C=C/C(=O)c2c(O)n(CCc3ccccc3)c(=O)[nH]c2=O)ccc1O	10	.	.	.	.	6
CCCCc1nc(N2CCNCC2)c(C#N)c2c1CSC(C)(C)C2	1.7*	-0.43	.	.	.	1.9*
CC(C)Oc1ccc(C2(C#N)CC[N+](C)(C)CC2)cc1	98	.	.	.	.	99
CN(C)P(=O)(C(Cl)=C(N1CCCCC1)N1CCCCC1)N(C)C	58	0.68	100	98	45	65
C[C@@H]1O[C@@H](O[C@H]2C[C@@H](O)[C@]3(CO)[C@H]4[C@H](O)C[C@]5(C)[C@@H](C6COC(=O)C6)CC[C@]5(O)[C@@H]4CC[C@]3(O)C2)[C@H](O)[C@H](O)[C@H]1O (stereo partly drawn)	4.6*	.	.	.	.	5
C=CCn1c(O)c(C=NCCCOc2ccc(CC)cc2)c(=O)[nH]c1=S	69	-0.39	49	83	31*	70
Fc1ccc2c(c1)nnn2C1CCN(Cc2c(Cl)cccc2Cl)CC1	83	-0.09	89	96	88	72
COP(=O)(OC)C1(Nc2ccc(C)cc2)CCCCC1	98	0.05	102	97	85	107
CC(=O)OC(C)(C)/C=C/C(=O)[C@](C)(O)[C@H]1[C@H](O)C[C@@]2(C)[C@@H]3CC=C4[C@H](C[C@H](O)C(=O)C4(C)C)[C@]3(C)C(=O)C[C@]12C	2.4*	.	.	.	.	1.9*
Fc1ccccc1CCNCc1cccc(Cl)c1Cl	85	1.7	.	.	.	81
C=CCn1c(O)c(C(C)=Nc2ccc(N(CC)CC)cc2)c(=O)[nH]c1=O	36	-0.57	70	66	20*	28
FC(F)(F)c1ccc2c(c1)nnn2C1CCN(Cc2nnnn2Cc2ccccc2)CC1	55	-0.94	70	93	.	42
CCOc1ccccc1-n1c(O)c(C=Nc2ccc(N(CC)CC)cc2)c(=O)[nH]c1=O	44	-1.3	65	71	19*	53
CCOC(=O)c1c(-n2c(C)cc(/C=C3/C(=O)NC(=O)N(CC)C3=O)c2C)sc2c1CCCC2	.	0.04	.	.	.	.
CCCC1(CCC)C(=O)NC(=Nc2ccccc2)NC1=O	101	0.22	89	102	68	109
O=c1c2ccccc2nc(-c2ccoc2)n1-c1ccccc1Cl	36	-0.19	86	98	34*	34
Cc1cccn2c(=O)c3cc(C(=O)N4CCC5(CC4)OCCO5)n(C)c3nc12	14	1.1	56	57	20*	13
Brc1ccc2[nH]cc(/C=N/N3CCCCC3)c2c1	97	.	.	.	.	95
Cc1cc(C)cc(N2C(=O)NC(=O)/C(=C\c3cccn3-c3ccc(Cl)cc3)C2=O)c1	44	-3.2*	.	.	.	27
CCCCCCCSc1cc(OC)c(CCNC)cc1OC	1.5*	-1.1	.	.	.	1.6*
COc1ccc(/C=C2/C(=O)NC(=S)N(C3CC3)C2=O)cc1CN1C(=O)c2ccccc2C1=O	91	.	.	.	.	101
C[C@H]1CCCC(=O)CCC/C=C/c2cc(O)cc(O)c2C(=O)O1	65	.	52	106	36*	66
Cc1ccc(Cn2nnnc2CN2CCC(n3nnc4cc(C)ccc43)CC2)cc1	47	0.06	65	90	27*	43
SMILES	bCat KO growth	PTK2B oligo ant	HUVEC inhibit	Fibroblast inh	H69AR inhibit	HCT116 PTEN-null
COc1ccccc1-n1c(-c2ccoc2)nc2ccccc2c1=O	90	-0.68	.	.	.	82
C=CCn1c(O)c(C(C)=Nc2ccc(N(C)C)cc2)c(=O)[nH]c1=O	96	-0.38	95	103	47	84
CN1C(=O)N(C)C(=O)C2(Cc3cc([N+](=O)[O-])ccc3N(C)C2c2ccccc2)C1=O (stereo not drawn)	83	.	.	.	.	84
ON1C2CCCCC2N(O)C1c1ccccc1 (stereo not drawn)	94	1.7	96	106	97	99
Fc1ccc2c(c1)nnn2C1CCN(Cc2nnnn2C2CCCCC2)CC1	92	0.23	97	92	27*	92
CCN(CC)c1ccc(N=Cc2c(O)n(Cc3ccccc3)c(=O)[nH]c2=O)cc1	86	-0.48	70	74	17*	97
Cc1ccc(C)c(CN2CCC(n3nnc4cc(F)ccc43)CC2)c1	81	0.51	.	.	.	80
CCCC1(CCC)C(=O)NC(=NCc2ccccc2)NC1=O	25	1.6	51	53	29*	46
CN1CCC(N(C)c2nc(-c3ccccc3)nc3ccccc23)CC1	24	-0.64	66	90	27*	24
Cc1ccc(Cn2nnnc2CN2CCC(n3nnc4cc(C(F)(F)F)ccc43)CC2)cc1	47	-0.59	54	75	2.0*	43
CCCCC1(CCCC)C(=O)NC(=Nc2cccc(C)c2)NC1=O	32	-2.1	59	52	7.8*	12
